The source made the active and inactive calls. The rule behind the calls is not given here.
Columns and labels:
[1] = in vitro; conditions: human, HEK293 cells
[2] = biological target: T1, Peroxisome proliferator-activated receptor alpha (Homo sapiens) (UniProt Q07869); experiment: Agonist activity at PPARalpha in human HuH7 cells assessed as increase of fatty acid oxidation by measuring CO2 production using […] at 20 uM after 18 hrs by scintillation counting; assay type: cell-based; conditions: Huh-7
T1 sequence (whole entry): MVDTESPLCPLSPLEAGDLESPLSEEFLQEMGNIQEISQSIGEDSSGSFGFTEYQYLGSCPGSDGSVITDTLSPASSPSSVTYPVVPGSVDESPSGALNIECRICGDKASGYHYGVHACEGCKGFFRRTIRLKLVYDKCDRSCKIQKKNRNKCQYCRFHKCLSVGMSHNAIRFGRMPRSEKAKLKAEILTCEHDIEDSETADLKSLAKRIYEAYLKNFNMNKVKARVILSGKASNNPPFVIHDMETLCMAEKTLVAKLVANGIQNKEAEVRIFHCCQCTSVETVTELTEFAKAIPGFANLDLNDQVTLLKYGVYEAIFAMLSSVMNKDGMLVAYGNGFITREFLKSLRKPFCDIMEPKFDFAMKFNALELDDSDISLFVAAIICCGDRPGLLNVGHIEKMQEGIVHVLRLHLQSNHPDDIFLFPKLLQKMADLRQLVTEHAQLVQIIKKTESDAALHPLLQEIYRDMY

[3] = biological target: Peroxisome proliferator-activated receptor (Homo sapiens) (UniProt P37231+Q07869+Q03181); experiment: Agonist activity at PPAR in human THP1 cells assessed as induction of ABCG1 expression at 20 uM after 24 hrs by Western blot analysis relative to control; assay type: cell-based; conditions: THP-1
Peroxisome proliferator-activated receptor (Homo sapiens), sequence (P37231 whole entry, looked up, one chain of several): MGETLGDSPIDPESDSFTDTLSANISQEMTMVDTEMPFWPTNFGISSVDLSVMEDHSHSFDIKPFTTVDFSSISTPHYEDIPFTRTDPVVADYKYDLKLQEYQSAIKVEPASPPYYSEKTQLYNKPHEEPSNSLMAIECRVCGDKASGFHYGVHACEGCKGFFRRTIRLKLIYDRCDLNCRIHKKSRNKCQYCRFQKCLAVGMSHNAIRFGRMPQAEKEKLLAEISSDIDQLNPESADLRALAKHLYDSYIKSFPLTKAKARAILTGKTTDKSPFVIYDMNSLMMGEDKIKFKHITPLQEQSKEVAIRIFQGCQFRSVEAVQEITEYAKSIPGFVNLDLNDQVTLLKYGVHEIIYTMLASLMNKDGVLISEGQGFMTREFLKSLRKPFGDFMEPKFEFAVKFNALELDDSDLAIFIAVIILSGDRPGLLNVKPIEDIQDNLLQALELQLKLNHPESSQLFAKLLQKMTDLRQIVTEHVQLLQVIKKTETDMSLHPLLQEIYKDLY
Peroxisome proliferator-activated receptor (Homo sapiens), sequence (Q03181 whole entry, looked up, one chain of several): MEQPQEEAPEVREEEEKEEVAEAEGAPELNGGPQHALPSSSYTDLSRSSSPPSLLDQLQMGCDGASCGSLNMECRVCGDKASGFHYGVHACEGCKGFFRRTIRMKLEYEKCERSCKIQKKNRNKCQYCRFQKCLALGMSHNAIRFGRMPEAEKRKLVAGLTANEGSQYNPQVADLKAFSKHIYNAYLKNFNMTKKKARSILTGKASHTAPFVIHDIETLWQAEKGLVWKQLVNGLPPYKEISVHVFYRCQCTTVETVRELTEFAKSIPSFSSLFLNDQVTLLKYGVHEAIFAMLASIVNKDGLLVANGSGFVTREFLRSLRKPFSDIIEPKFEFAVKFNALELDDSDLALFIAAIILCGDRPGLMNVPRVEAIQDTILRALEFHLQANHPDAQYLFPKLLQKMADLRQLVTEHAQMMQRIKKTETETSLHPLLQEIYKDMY

[4] = biological target: T1, Peroxisome proliferator-activated receptor alpha (Homo sapiens); experiment: Agonist activity at PPARalpha in human HuH7 cells assessed as increase of CPT1alpha expression at 20 uM by Western blotting relative to control; assay type: cell-based; conditions: Huh-7
In short: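 HuH7 hepatoma cells (DMEM/F-12, 10% FCS) incubated overnight ± 20 μM. Whole-cell lysates run on 12% SDS-PAGE and immunoblotted for CPT1α with HRP secondary and ECL. Band intensity normalised to actin; mean ± SEM, n = 3.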

[5] = biological target: T2, Peroxisome proliferator-activated receptor gamma (Mus musculus) (UniProt P37238); experiment: Agonist activity at PPARgamma in mouse 3T3-L1 cells assessed as increase of triacylglycerol accumulation at 20 uM after 18 hrs by ORO staining; assay type: cell-based
T2 sequence (whole entry): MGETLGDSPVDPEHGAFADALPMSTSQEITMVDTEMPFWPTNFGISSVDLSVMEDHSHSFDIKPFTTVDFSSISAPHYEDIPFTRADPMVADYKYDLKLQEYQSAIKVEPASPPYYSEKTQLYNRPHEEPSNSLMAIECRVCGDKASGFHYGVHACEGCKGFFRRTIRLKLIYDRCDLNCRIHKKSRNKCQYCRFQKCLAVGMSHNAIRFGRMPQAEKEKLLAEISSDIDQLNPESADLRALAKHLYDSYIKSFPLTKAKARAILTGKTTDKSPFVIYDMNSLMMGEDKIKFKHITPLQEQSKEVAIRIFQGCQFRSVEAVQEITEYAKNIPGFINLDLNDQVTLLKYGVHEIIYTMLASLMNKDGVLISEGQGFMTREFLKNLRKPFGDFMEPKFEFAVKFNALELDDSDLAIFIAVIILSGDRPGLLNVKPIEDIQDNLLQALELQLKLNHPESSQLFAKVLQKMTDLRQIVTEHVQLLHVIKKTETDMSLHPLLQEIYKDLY
In short: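 Differentiated 3T3-L1 adipocytes on coverslips, treated for 18 h (overnight) with 20 μM or 25 μM. Cells fixed in 4% PFA, rinsed in 60% isopropanol, stained 10 min with Oil Red O (0.5% stock diluted 6/4 in water), then imaged by microscopy for neutral lipid.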

Row | inhibition at 100 µM [1] [%] | Activity [2] | Activity [3] | fold change (FC) [3] | SMILES | also measured
1 | < 5 | Active |  |  | Cc1cccc(Nc2cc(Cl)nc(SCC(=O)O)n2)c1C [PIRINIXIC ACID] | 
2 | < 5 |  |  |  | CN(CCOc1ccc(CC2SC(=O)NC2=O)cc1)c1ccccn1 (stereo not given) [ROSIGLITAZONE] | 
3 |  |  | inactive |  | COc1ccc2c(=O)c(-c3ccccc3)coc2c1C | 
4 |  |  | inactive |  | CCOc1ccc2c(=O)c(-c3ccccc3)coc2c1C | 
5 |  | Active |  | 3 | CCN(CC)c1ccc(NC(=O)c2ccccc2OCC(=O)N2CCc3ccccc32)cc1 | fold change (FC) [4]: > 2; Activity [5]: 20%
6 |  |  |  | 3 | Cn1c(Cc2ccccc2)nn(CN2CCC(c3ccccc3)CC2)c1=S | 
